Measured values published in ChEMBL document CHEMBL5252539, “In vitro biological evaluation of new antimycobacterial salicylanilide-tuftsin conjugates” (Eur J Med Chem, 2017).
In brackets after ≈: the same amount, converted by molar mass. Activity calls are given as the source filed them. No cut-off for these calls is given here. *1 amine or outer side, *2 acyl side, *3 side chain or, on linkers, in order; H or OH if unused. Where a SMILES comes first, the peptide text is derived from it. [ ]: non-standard residue; d: D form. The star is where a group is joined. X2 = C/C(=N\OCC(=O)*)c1ccc(NC(=O)c2cc(Br)ccc2O)cc1; X1 = C/C(=N\OCC(=O)[*:2])c1ccc(N[*:1])cc1; Palmitoyl = CCCCCCCCCCCCCCCC(=O)*; X3 = O=C(c1cc(Cl)ccc1O)*

Key:
[1] = tested on: Mycobacteroides abscessus; experiment: Antimycobacterial activity against Mycobacterium abscessus ATCC 19977 assessed as reduction in bacterial growth after 7 days by serial dilution method; type: functional; conditions: ATCC 19977, 168 h, time 7 day
Outline: (§1)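 MIC determined in Sula semisynthetic medium, pH 6.5, 1 week incubation. Growth inhibition confirmed by plating on Löwenstein-Jensen solid medium and counting CFU. Bacteria inoculated without drug served as growth control.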

[2] = tested on: MONO-MAC-6; experiment: Cytostatic activity against human MONO-MAC-6 cells assessed as reduction in cell viability incubated for 24 hrs by MTT assay; type: functional, cell-based; conditions: MONO-MAC-6, 24 h
Outline: (§2)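 MTT viability assay after 24 h exposure of MonoMac6 human monocytic cells or HepG2 human hepatocellular carcinoma cells. Top concentration 200 μM. IC50 taken from dose-response curves as the concentration reducing viability to 50% of maximal.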

[3] = tested on: HepG2; experiment: Cytostatic activity against human HepG2 cells assessed as reduction in cell viability incubated for 24 hrs by MTT assay; type: functional, cell-based; conditions: HepG2, 24 h; outline: as §2
[4] = tested on: Mycobacterium tuberculosis; experiment: Antimycobacterial activity against Mycobacterium tuberculosis H37Rv ATCC 27294 assessed as reduction in bacterial growth after 28 days by serial dilution method; type: functional; conditions: H37Rv ATCC 27294, 672 h, time 28 day
Outline: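 Broth MIC in Sula semisynthetic medium, pH 6.5; 4-week incubation, with 21-day values […] where indicated. Drug-free inoculated bacteria served as growth control. MIC also expressed as drug content (µg/mL) = MIC (µM) × average SAL molar mass × number of SAL per conjugate / 1000.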

[5] = Selectivity index, ratio of IC50 for cytostatic activity against human MONO-MAC-6 cells to MIC for antimycobacterial activity against Mycobacterium tuberculosis H37Rv ATCC 27294; type: toxicity, cell-based; conditions: read-out: Selectivity Index
Outline: (§3)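 MTT assay on MonoMac6 or HepG2 cells after 24 h exposure, top concentration 200 µM. SI = IC50 (µM)/MIC (µM) against H37Rv from the 4-week Sula medium assay.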

[6] = tested on: Mycobacterium tuberculosis; experiment: […] antimycobacterial activity against Mycobacterium tuberculosis H37Rv ATCC 27294 infected in human MONO-MAC-6 cells assessed as reduction in colony forming unit at 125 uM for 6 days by colony counting based analysis; type: functional, organism-based; conditions: time 6.0 day
Outline: (§4)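 MonoMac6 monolayers infected with H37Rv, then treated with compound at 125 or 250 µM for 3 days. Treatment repeated with fresh compound solution for another 3 days. Intracellular bacteria quantified as CFU against untreated infected cells.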

[7] = tested on: Mycobacteroides abscessus; experiment: Antimycobacterial activity against Mycobacterium abscessus ATCC 19977 assessed as reduction in colony forming unit after 7 days by serial dilution method; type: functional, organism-based; conditions: time 7.0 day; outline: as §1
[8] = tested on: Mycobacterium tuberculosis; experiment: […] antimycobacterial activity against Mycobacterium tuberculosis H37Rv ATCC 27294 infected in human MONO-MAC-6 cells assessed as reduction in colony forming unit at 250 uM for 6 days by colony counting based analysis; type: functional, organism-based; conditions: time 6.0 day; outline: as §4
[9] = Selectivity index, ratio of IC50 for cytostatic activity against human HepG2 cells to MIC for antimycobacterial activity against Mycobacterium tuberculosis H37Rv ATCC 27294; type: toxicity, cell-based; conditions: read-out: Selectivity Index; outline: as §3
[10] = tested on: Mycobacterium tuberculosis; experiment: Antimycobacterial activity against Mycobacterium tuberculosis H37Rv ATCC 27294 assessed as reduction in colony forming unit after 28 days by serial dilution method; type: functional, organism-based; conditions: time 28.0 day
Outline: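 After the 4-week MIC incubation in Sula semisynthetic medium (pH 6.5), growth inhibition confirmed by plating on Löwenstein-Jensen solid medium and counting colony forming units.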

Structure (SMILES)	MIC [1]	IC50 [2]	IC50 [3]	MIC [4]	selectivity ratio [5]	Activity [6]	Activity [7]	Activity [8]	selectivity ratio [9]	Activity [10]
O=C(Nc1ccc(C(F)(F)F)cc1)c1cc(Cl)ccc1O	3.2 µM (≈ 1.01 µg/mL)	2.2 µM	5.8 µM	1.6 µM (≈ 0.505 µg/mL)						
C/C(=N\OCC(=O)NCC(=O)N[C@@H](Cc1ccccc1)C(=O)N[C@@H](CC(C)C)C(=O)NCC(=O)N[C@H](C(=O)N[C@@H](CCCCN)C(=O)N1CCC[C@H]1C(=O)N[C@@H](CCCCN)C(=O)NCC(=O)N[C@H](C(=O)N[C@@H](CCCCN)C(=O)N1CCC[C@H]1C(=O)N[C@@H](CCCCN)C(=O)NCC(=O)N[C@H](C(=O)N[C@@H](CCCCN)C(=O)N1CCC[C@H]1C(=O)N[C@@H](CCCCN)C(=O)NCC(=O)N[C@H](C(=O)N[C@@H](CCCCN)C(=O)N1CCC[C@H]1C(=O)N[C@@H](CCCCN)C(=O)NCC(N)=O)[C@@H](C)O)[C@@H](C)O)[C@@H](C)O)[C@@H](C)O)c1ccc(NC(=O)c2cc(Br)ccc2O)cc1	70.7 µM (≈ 200 µg/mL)			142 µM (≈ 400 µg/mL)						
CCCCCCCCCCCCCCCC(=O)O [PALMITIC ACID]		178 µM								
CCCCCCCCCCCCCCCC(=O)NCCCC[C@H](NC(=O)[C@@H]1CCCN1C(=O)[C@H](CCCCN)NC(=O)[C@@H](NC(=O)CO/N=C(\C)c1ccc(NC(=O)c2cc(Cl)ccc2O)cc1)[C@@H](C)O)C(=O)NCC(=O)N[C@H](C(=O)N[C@@H](CCCCN)C(=O)N1CCC[C@H]1C(=O)N[C@@H](CCCCN)C(=O)NCC(=O)N[C@H](C(=O)N[C@@H](CCCCN)C(=O)N1CCC[C@H]1C(=O)N[C@@H](CCCCN)C(=O)NCC(=O)N[C@H](C(=O)N[C@@H](CCCCN)C(=O)N1CCC[C@H]1C(=O)N[C@@H](CCCCN)C(=O)NCC(N)=O)[C@@H](C)O)[C@@H](C)O)[C@@H](C)O (X3-[X1]TKPK(Palmitoyl)GTKPKGTKPKGTKPKG-NH2)	75.6 µM (≈ 200 µg/mL)	16.8 µM	42.9 µM	94.5 µM (≈ 250 µg/mL)	0.2	Active	Active	Active	0.5	Active
C/C(=N\OCC(=O)NCC(=O)N[C@@H](Cc1ccccc1)C(=O)N[C@@H](CC(C)C)C(=O)NCC(=O)N[C@H](C(=O)N[C@@H](CCCCN)C(=O)N1CCC[C@@H]1C(=O)N1CCC[C@H]1C(=O)N[C@H](CCCNC(=N)N)C(=O)O)[C@@H](C)O)c1ccc(NC(=O)c2cc(Br)ccc2O)cc1						inactive	Active	Active		Active
C/C(=N\OCC(=O)NCC(=O)N[C@@H](Cc1ccccc1)C(=O)N[C@@H](CC(C)C)C(=O)NCC(=O)N[C@H](C(=O)N[C@@H](CCCCN)C(=O)N1CCC[C@H]1C(=O)N[C@@H](CCCNC(=N)N)C(=O)O)[C@@H](C)O)c1ccc(NC(=O)c2cc(Br)ccc2O)cc1 [listing 1 of 2 here]	158 µM (≈ 200 µg/mL)			31.6 µM (≈ 40 µg/mL)						
C/C(=N\OCC(=O)NCC(=O)N[C@@H](Cc1ccccc1)C(=O)N[C@@H](CC(C)C)C(=O)NCC(=O)N[C@H](C(=O)N[C@@H](CCCCN)C(=O)N1CCC[C@H]1C(=O)N1CCC[C@H]1C(=O)N[C@@H](CCCNC(=N)N)C(=O)O)[C@@H](C)O)c1ccc(NC(=O)c2cc(Br)ccc2O)cc1 [listing 1 of 2 here]		> 200 µM	156 µM		> 6.8				5.3	
CC(=O)c1ccc(NC(=O)c2cc(Cl)ccc2O)cc1	34.5 µM (≈ 10 µg/mL)	16.1 µM	7.9 µM	8.6 µM (≈ 2.49 µg/mL)	1.9		Active		0.9	Active
C/C(=N\OCC(=O)N[C@H](C(=O)N[C@@H](CCCCN)C(=O)N1CCC[C@H]1C(=O)N1CCC[C@H]1C(=O)N[C@@H](CCCNC(=N)N)C(=O)O)[C@@H](C)O)c1ccc(NC(=O)c2cc(Br)ccc2O)cc1	203 µM (≈ 200 µg/mL)			20.3 µM (≈ 20 µg/mL)						
C/C(=N\OCC(=O)NCC(=O)N[C@@H](Cc1ccccc1)C(=O)N[C@@H](CC(C)C)C(=O)NCC(=O)N[C@H](C(=O)N[C@@H](CCCCN)C(=O)N1CCC[C@H]1C(=O)N1CCC[C@H]1C(=O)N[C@@H](CCCNC(=N)N)C(=O)O)[C@@H](C)O)c1ccc(NC(=O)c2cc(Br)ccc2O)cc1 [listing 2 of 2 here]	147 µM (≈ 200 µg/mL)			29.4 µM (≈ 40 µg/mL)						
C/C(=N\OCC(=O)NCC(=O)N[C@@H](Cc1ccccc1)C(=O)N[C@@H](CC(C)C)C(=O)NCC(=O)N[C@H](C(=O)N[C@@H](CCCCN)C(=O)N1CCC[C@H]1C(=O)N[C@@H](CCCNC(=N)N)C(=O)O)[C@@H](C)O)c1ccc(NC(=O)c2cc(Br)ccc2O)cc1 [listing 2 of 2 here]		> 200 µM	113 µM		> 6.3				3.6	
O=C(Nc1ccc(C(F)(F)F)cc1)c1cc(Br)ccc1O	13.9 µM (≈ 5.01 µg/mL)	2 µM	5.5 µM	1.4 µM (≈ 0.504 µg/mL)	1.4				3.9	
C/C(=N\OCC(=O)N[C@H](C(=O)N[C@@H](CCCCN)C(=O)N1CCC[C@H]1C(=O)N[C@@H](CCCCN)C(=O)NCC(=O)N[C@H](C(=O)N[C@@H](CCCCN)C(=O)N1CCC[C@H]1C(=O)N[C@@H](CCCCN)C(=O)NCC(=O)N[C@H](C(=O)N[C@@H](CCCCN)C(=O)N1CCC[C@H]1C(=O)N[C@@H](CCCCN)C(=O)NCC(=O)N[C@H](C(=O)N[C@@H](CCCCN)C(=O)N1CCC[C@H]1C(=O)N[C@@H](CCCCN)C(=O)NCC(N)=O)[C@@H](C)O)[C@@H](C)O)[C@@H](C)O)[C@@H](C)O)c1ccc(NC(=O)c2cc(Cl)ccc2O)cc1 (X3-[X1]TKPKGTKPKGTKPKGTKPKG-NH2)	41.5 µM (≈ 99.9 µg/mL)	> 200 µM	> 200 µM	83 µM (≈ 200 µg/mL)	> 2.4	Active	Active	Active	> 2.4	Active
C/C(=N\OCC(=O)N[C@H](C(=O)N[C@@H](CCCCN)C(=O)N1CCC[C@H]1C(=O)N1CCC[C@@H]1C(=O)N[C@H](CCCNC(=N)N)C(=O)O)[C@@H](C)O)c1ccc(NC(=O)c2cc(Br)ccc2O)cc1						Active	Active	Active		Active
O=C(Nc1ccc(Cl)c(Cl)c1)c1cc(Br)ccc1O	7 µM (≈ 2.53 µg/mL)	1.4 µM	4.1 µM	1.4 µM (≈ 0.505 µg/mL)	1				2.9	
O=Cc1ccc(O)c(C(=O)Nc2ccc(C(F)(F)F)cc2)c1	129 µM (≈ 40 µg/mL)	21.5 µM	17.6 µM	25.9 µM (≈ 8.01 µg/mL)	0.8		Active		0.7	Active
C/C(=N\OCC(=O)NCCCC[C@H](NC(=O)[C@@H]1CCCN1C(=O)[C@H](CCCCN)NC(=O)[C@@H](NC(=O)CNC(=O)[C@H](CCCCNC(=O)CO/N=C(\C)c1ccc(NC(=O)c2cc(Br)ccc2O)cc1)NC(=O)[C@@H]1CCCN1C(=O)[C@H](CCCCN)NC(=O)[C@@H](NC(=O)[C@H](CCCNC(=N)N)NC(=O)[C@@H]1CCCN1C(=O)[C@H](CCCCN)NC(=O)[C@@H](N)[C@@H](C)O)[C@@H](C)O)[C@@H](C)O)C(=O)NCC(=O)O)c1ccc(NC(=O)c2cc(Br)ccc2O)cc1 (H-TKPRTKPK(X2)GTKPK(X2)G-OH)	86.9 µM (≈ 200 µg/mL)	101 µM	95.2 µM	34.8 µM (≈ 80.1 µg/mL)	2.9	Active	Active	Active	2.7	Active
CCCCCCCCCC(=O)O [DECANOIC ACID]		> 200 µM								
C/C(=N\OCC(=O)NCC(=O)N[C@@H](Cc1ccccc1)C(=O)N[C@@H](CC(C)C)C(=O)NCC(=O)N[C@H](C(=O)N[C@@H](CCCCN)C(=O)N1CCC[C@@H]1C(=O)N[C@H](CCCNC(=N)N)C(=O)O)[C@@H](C)O)c1ccc(NC(=O)c2cc(Br)ccc2O)cc1						Active	Active	Active		Active
O=C(Nc1ccc(Cl)c(Cl)c1)c1cc(Cl)ccc1O	3.2 µM (≈ 1.01 µg/mL)	3.8 µM	2.4 µM	1.6 µM (≈ 0.507 µg/mL)	2.4				1.5	
NNC(=O)c1ccncc1 [ISONIAZID]	292 µM (≈ 40 µg/mL)			1.17 µM (≈ 0.16 µg/mL)			Active			Active
